Test results as given in ChEMBL document CHEMBL1141882, “Synthesis and biological testing of purine derivatives as potential ATP-competitive kinase inhibitors” (J Med Chem, 2005).

What was measured:
[1] = target: Mitogen-activated protein kinase 10 (Rattus norvegicus) (UniProt P49187); experiment: Inhibition of rat c-Jun N-terminal kinase-3 at 30 uM
In short: (§1)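 Kinase activity assayed with ATP at 100 µM, deliberately higher than usual assay ATP levels because the inhibitors are assumed ATP-competitive. Results are reported as percent inhibition of each kinase.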

[2] = target: Mitogen-activated protein kinase 8 (Homo sapiens) (UniProt P45983); experiment: Inhibition of human c-Jun N-terminal kinase-1 alpha-1 at 30 uM; in short: as §1
[3] = target: Tyrosine-protein kinase Lck (Homo sapiens) (UniProt P06239); experiment: Inhibition of human lymphocyte protein tyrosine kinase Lck at 30 uM; in short: as §1
[4] = target: Rho-associated protein kinase 2 (Homo sapiens) (UniProt O75116); experiment: Inhibition of human Rho-dependent protein kinase-II at 30 uM
[5] = target: Mitogen-activated protein kinase 9 (Homo sapiens) (UniProt P45984); experiment: Inhibition of human c-Jun N-terminal kinase-2 alpha-2 at 30 uM; in short: as §1
[6] = target: cAMP-dependent protein kinase (PKA) (Homo sapiens) (UniProt P22694+P17612+P22612); experiment: Inhibition of human cAMP-dependent protein kinase (PKA); type: protein assay; parameters: concentration or dose not given beside the values; conditions: concentration not given here
[7] = target: Mitogen-activated protein kinase 1 (Homo sapiens) (UniProt P28482); experiment: Inhibition of human Mitogen-activated protein kinase 2 at 30 uM; in short: as §1
Target sequence in this assay (P28482 whole entry): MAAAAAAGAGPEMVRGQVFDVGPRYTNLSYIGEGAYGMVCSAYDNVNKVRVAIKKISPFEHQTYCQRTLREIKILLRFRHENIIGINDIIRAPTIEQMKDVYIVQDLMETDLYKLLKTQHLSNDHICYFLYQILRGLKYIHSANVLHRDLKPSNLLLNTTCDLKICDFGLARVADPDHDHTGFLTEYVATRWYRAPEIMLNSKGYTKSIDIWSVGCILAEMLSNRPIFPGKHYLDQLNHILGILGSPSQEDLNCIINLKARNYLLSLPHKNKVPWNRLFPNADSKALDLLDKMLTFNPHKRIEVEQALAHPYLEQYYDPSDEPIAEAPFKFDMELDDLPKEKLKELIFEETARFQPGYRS

[8] = target: Ca2+/calmodulin-dependent protein kinase II (CaM kinase II) (Rattus norvegicus) (UniProt P11275+P08413+P15791+P11730); experiment: Inhibition of rat Calcium/calmodulin-dependent protein kinase type II at 30 uM; type: protein assay; in short: as §1
[9] = target: RAF proto-oncogene serine/threonine-protein kinase (Homo sapiens) (UniProt P04049); experiment: Inhibition of human RAF proto-oncogene serine/threonine-protein kinase at 30 uM; in short: as §1
[10] = target: Mitogen-activated protein kinase 1 (Homo sapiens) (UniProt P28482); experiment: Inhibition of human Mitogen-activated protein kinase 1 at 30 uM
[11] = target: Glycogen synthase kinase-3 beta (Homo sapiens) (UniProt P49841); experiment: Inhibition of human Glycogen synthase kinase-3 beta at 30 uM; in short: as §1
[12] = target: Protein kinase C alpha type (Homo sapiens) (UniProt P17252); experiment: Inhibition of human Protein kinase C alpha; parameters: concentration or dose not given beside the values; conditions: concentration not given here
[13] = target: RAC-alpha serine/threonine-protein kinase (Homo sapiens) (UniProt P31749); experiment: Inhibition of human Protein kinase B alpha at 30 uM; in short: as §1
[14] = target: Dual specificity mitogen-activated protein kinase kinase 1 (Homo sapiens) (UniProt Q02750); experiment: Inhibition of human Mitogen activated protein kinase kinase 1 (MEK1) at 30 uM; in short: as §1
[15] = target: Mitogen-activated protein kinase 14 (Homo sapiens) (UniProt Q16539); experiment: Inhibition of human stress-activated protein kinase-2 alpha (p38 MAP-kinase) at 30 uM; in short: as §1
Mitogen-activated protein kinase 14 (Homo sapiens), sequence (Q16539 whole entry): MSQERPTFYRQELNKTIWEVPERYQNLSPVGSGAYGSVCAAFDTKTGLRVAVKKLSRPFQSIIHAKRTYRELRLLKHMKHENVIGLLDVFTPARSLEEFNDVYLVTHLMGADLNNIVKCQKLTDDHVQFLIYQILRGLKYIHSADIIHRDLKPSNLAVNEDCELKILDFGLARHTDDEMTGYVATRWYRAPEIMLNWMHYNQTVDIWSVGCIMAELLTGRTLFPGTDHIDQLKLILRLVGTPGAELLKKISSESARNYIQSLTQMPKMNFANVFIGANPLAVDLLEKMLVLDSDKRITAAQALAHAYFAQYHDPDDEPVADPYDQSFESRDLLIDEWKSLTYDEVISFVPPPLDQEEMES

RAC-alpha serine/threonine-protein kinase (Homo sapiens), sequence (P31749 whole entry): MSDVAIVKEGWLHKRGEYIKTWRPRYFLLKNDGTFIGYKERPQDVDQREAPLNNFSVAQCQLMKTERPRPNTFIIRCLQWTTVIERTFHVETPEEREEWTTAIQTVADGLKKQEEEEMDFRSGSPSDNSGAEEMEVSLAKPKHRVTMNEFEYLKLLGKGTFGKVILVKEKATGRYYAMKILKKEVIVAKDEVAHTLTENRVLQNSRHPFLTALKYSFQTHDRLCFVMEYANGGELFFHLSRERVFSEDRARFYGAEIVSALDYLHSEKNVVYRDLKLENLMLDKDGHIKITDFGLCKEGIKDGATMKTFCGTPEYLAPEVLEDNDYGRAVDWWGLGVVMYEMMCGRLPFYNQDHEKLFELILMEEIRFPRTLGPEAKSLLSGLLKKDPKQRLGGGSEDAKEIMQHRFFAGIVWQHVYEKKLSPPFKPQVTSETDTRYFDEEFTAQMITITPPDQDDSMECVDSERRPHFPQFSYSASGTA
Glycogen synthase kinase-3 beta (Homo sapiens), sequence (P49841 whole entry, looked up): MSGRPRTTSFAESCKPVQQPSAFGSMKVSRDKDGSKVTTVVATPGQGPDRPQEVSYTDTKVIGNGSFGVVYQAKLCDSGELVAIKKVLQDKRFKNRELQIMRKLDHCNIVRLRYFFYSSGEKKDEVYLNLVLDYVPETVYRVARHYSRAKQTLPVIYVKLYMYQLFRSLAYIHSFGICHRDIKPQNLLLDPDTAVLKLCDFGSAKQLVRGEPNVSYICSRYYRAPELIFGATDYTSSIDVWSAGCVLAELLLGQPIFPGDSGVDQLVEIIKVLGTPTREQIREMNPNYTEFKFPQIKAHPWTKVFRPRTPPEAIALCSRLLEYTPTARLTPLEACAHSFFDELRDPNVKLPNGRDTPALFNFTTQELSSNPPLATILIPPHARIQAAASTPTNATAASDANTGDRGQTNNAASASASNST
Rho-associated protein kinase 2 (Homo sapiens), sequence (O75116 whole entry, looked up): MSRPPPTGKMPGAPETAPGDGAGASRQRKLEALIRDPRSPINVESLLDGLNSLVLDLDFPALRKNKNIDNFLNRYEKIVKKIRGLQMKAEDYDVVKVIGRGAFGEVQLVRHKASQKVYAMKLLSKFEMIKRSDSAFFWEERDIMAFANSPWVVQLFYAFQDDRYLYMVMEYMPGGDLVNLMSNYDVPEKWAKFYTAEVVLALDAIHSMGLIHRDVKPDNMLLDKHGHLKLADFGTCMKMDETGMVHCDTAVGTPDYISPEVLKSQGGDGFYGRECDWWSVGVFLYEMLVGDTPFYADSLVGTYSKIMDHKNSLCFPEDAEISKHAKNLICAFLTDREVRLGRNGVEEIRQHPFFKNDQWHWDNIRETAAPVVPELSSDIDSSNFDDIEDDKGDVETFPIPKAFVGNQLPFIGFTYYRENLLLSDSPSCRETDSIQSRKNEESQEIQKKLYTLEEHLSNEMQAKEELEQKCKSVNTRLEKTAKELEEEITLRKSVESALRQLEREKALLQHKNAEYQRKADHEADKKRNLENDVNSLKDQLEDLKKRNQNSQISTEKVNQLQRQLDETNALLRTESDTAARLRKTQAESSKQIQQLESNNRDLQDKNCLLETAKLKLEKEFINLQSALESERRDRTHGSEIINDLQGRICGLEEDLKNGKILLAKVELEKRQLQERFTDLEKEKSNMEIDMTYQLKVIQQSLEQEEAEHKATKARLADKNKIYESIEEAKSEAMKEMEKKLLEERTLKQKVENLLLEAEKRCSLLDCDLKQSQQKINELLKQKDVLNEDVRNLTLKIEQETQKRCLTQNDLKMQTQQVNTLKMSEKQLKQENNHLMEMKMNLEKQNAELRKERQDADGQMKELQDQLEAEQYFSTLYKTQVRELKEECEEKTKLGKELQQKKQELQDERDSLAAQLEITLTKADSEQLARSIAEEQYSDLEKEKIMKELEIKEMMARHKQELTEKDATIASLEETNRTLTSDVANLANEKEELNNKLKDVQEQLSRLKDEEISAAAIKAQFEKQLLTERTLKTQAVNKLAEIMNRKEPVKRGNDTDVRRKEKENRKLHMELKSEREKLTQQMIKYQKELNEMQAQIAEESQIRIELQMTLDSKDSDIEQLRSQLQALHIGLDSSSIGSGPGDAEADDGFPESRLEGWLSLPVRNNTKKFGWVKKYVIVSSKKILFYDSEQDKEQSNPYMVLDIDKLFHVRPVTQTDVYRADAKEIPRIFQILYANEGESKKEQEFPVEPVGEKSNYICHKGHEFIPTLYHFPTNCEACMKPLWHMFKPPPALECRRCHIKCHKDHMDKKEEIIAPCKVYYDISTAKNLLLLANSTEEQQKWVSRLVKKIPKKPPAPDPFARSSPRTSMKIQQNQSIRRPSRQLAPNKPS
Mitogen-activated protein kinase 9 (Homo sapiens), sequence (P45984 whole entry, looked up): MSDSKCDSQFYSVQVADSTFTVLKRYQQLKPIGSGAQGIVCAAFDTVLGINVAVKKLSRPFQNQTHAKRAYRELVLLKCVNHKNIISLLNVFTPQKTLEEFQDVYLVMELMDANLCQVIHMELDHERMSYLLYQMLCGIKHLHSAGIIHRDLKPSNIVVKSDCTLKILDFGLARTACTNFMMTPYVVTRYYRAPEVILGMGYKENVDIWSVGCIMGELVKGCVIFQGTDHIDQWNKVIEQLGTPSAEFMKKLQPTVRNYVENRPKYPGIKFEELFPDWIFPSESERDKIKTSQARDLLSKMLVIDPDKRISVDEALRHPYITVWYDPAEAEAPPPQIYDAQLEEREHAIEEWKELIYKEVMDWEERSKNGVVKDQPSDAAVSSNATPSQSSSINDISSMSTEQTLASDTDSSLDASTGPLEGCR
Mitogen-activated protein kinase 10 (Rattus norvegicus), sequence (P49187 whole entry): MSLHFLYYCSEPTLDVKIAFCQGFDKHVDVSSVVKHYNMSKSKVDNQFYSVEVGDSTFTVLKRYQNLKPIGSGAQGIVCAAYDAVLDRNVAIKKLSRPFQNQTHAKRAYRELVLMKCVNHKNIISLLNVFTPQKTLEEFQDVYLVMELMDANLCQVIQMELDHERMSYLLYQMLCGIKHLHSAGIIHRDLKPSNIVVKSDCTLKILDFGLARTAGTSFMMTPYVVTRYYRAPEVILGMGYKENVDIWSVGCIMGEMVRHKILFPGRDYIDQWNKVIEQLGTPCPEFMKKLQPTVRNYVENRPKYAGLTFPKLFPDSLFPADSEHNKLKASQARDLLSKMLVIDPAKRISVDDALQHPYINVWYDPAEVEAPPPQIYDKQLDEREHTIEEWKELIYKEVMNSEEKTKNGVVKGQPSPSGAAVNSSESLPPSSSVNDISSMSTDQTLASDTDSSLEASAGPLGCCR
Mitogen-activated protein kinase 8 (Homo sapiens), sequence (P45983 whole entry): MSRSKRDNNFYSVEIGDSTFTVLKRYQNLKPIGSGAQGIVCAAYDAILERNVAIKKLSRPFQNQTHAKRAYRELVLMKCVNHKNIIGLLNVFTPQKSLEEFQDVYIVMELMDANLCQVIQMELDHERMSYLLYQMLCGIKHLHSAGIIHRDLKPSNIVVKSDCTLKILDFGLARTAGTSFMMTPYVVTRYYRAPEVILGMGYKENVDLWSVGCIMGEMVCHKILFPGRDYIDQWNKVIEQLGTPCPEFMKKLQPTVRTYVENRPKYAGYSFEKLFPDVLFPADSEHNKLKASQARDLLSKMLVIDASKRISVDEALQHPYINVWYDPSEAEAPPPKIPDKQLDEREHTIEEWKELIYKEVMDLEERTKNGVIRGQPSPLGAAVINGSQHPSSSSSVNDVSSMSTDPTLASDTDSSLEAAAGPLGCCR

| inhibition [1] | inhibition [2] | inhibition [3] | inhibition [4] | inhibition [5] | inhibition [6] | inhibition [7] | inhibition [8] | inhibition [9] | inhibition [10] | inhibition [11] | inhibition [12] | inhibition [13] | inhibition [14] | inhibition [15] | Structure (SMILES) |
| --- | --- | --- | --- | --- | --- | --- | --- | --- | --- | --- | --- | --- | --- | --- | --- |
| 11% | 0% | 39% | 48% | 0% | 32% | 33% | 0% | 19% | 22% | 13% | 6% | 14% | 19% | 34% | c1ccc(Nc2ncnc3[nH]cnc23)cc1 |
| 5% | 2% | 52% | 42% | 6% | 0% | 2% | 3% | 43% |  | 4% | 15% | 0% | 36% | 79% | Fc1ccc(Sc2[nH]cnc3nccc2-3)cc1 |
| 16% | 0% | 0% | 3% | 0% | 2% | 0% | 7% | 4% |  | 0% | 17% | 0% | 3% | 11% | Clc1ncnc2c1ncn2Cc1ccccc1 |
